Test results from ChEMBL document CHEMBL3352721, “Identification, optimization, and pharmacology of acylurea GHS-R1a inverse agonists” (J Med Chem, 2014).
pIC50: −log10 of the molar value. Values after ≈ are worked out from the molar mass of the structure shown.

Assays:
MDR1 [1] = assay: Efflux ratio in MDCK cells expressing MDR1 at 10 uM; assay type: ADME, cell-based, Canis lupus familiaris; conditions: dog
How it was run: (§1)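 MDCK-MDR1 monolayers incubated with compound at 10 µM; permeability measured in both A→B and B→A directions, giving Papp A-B (x10^6 cm/s) and the efflux ratio.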

MDR1 [2] = assay: Apparent permeability in MDCK cells expressing MDR1 at 10 uM assessed as apical to basolateral side transport; assay type: ADME, cell-based, Canis lupus familiaris; conditions: dog; how it was run: as §1
[3] = Ratio of drug level in homogenized brain to plasma in Han-Wistar rat measured 1 hr after iv bolus then iv infusion by LC-MS/MS method; assay type: ADME, organism-based; conditions: read-out: BPR
How it was run: (§2)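 Brain:plasma ratio in homogenized brain 1 h after IV bolus followed by IV infusion. The free ratio used free fractions measured in plasma and brain (brain slice method or brain homogenate).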

[4] = Lipophilicity, logD of the compound; assay type: physicochemical; conditions: octanol/water
[5] = target: Growth hormone secretagogue receptor type 1 (Homo sapiens, UniProt Q92847); assay: Displacement of [125I]human ghrelin from human GHS-R1a expressed in HEK cell membranes after 60 mins by gamma counting method; parameters: species or system HEK293
[6] = Cmax in Han-Wistar rat at 2 mg/kg, po by LC-MS/MS method; assay type: ADME, organism-based; parameters: dose 2 mg/kg, route oral; conditions: in vivo
How it was run: (§3)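 Oral gavage in male HW rats, beagle dogs or CD-1 mice, vehicle Pluronic F127 in water. EDTA plasma was collected over 24 h and quantified by LC/MS/MS after acetonitrile precipitation. Cmax and bioavailability were obtained by non-compartmental analysis against IV data.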

[7] = Aqueous solubility at pH 7.4 under thermodynamic conditions; assay type: physicochemical; conditions: buffer, read-out: Therm_solubility
How it was run: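 Thermodynamic solubility measured from solid samples in aqueous medium at pH 7.4.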

[8] = Ratio of free drug level in homogenized brain to plasma in Han-Wistar rat measured 1 hr after iv bolus then iv infusion by LC-MS/MS method; assay type: ADME, organism-based; conditions: read-out: BPR; how it was run: as §2
[9] = Cmax in CD1 mouse at 2 mg/kg, po by LC-MS/MS method; assay type: ADME, organism-based; parameters: dose 2 mg/kg, route oral; conditions: in vivo; how it was run: as §3

Sequence of Growth hormone secretagogue receptor type 1 (Q92847 whole entry): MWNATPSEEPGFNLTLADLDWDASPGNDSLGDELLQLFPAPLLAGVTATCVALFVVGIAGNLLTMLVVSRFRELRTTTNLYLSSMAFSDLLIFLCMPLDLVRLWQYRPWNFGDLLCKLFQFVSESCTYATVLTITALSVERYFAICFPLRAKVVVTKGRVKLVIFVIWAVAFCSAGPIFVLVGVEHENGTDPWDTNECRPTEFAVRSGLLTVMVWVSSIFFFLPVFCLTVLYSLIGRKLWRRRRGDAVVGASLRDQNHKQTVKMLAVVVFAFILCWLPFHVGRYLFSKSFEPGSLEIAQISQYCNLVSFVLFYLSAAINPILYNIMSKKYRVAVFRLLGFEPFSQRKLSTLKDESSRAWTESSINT

| SMILES | efflux ratio at 10 µM (MDR1 [1]) | Papp A→B at 10 µM (MDR1 [2]) | Kp at 1 h [3] | logD [4] | pIC50 [5] | Cmax [6] | solubility thermodynamic [7] | Kp uu at 1 h [8] | Cmax [9] |
| --- | --- | --- | --- | --- | --- | --- | --- | --- | --- |
| C#Cc1ccc(Cl)c(C(=O)NC(=O)Nc2nc3ccc(S(=O)(=O)CCCN4CCN(C)CC4)cc3s2)c1 | 3.3 | 3.3 ×10⁻⁶ cm/s | < 0.03 | 2.3 | 8.29 | 1400 nM |  |  |  |
| Cc1cc(C)n(-c2ccc(Cl)c(C(=O)NC(=O)Nc3nc4ccc(S(=O)(=O)CCCN5CCN(C)CC5)cc4s3)c2)n1 | 76 | 0.44 ×10⁻⁶ cm/s |  | 2.5 | 8.89 | 78 nM |  |  |  |
| Cc1ccn(-c2ccc(Cl)c(C(=O)NC(=O)Nc3nc4ccc(S(=O)(=O)CCCN5CCN(C)CC5)cc4s3)c2)n1 | 14 | 0.68 ×10⁻⁶ cm/s |  | 2.6 | 9.28 | 410 nM |  |  |  |
| COc1cc(Cl)c(C(=O)NC(=O)Nc2nc3ccc(S(=O)(=O)CCCN4CCN(C)CC4)cc3s2)cc1-n1cccn1 | 46 | 0.86 ×10⁻⁶ cm/s |  | 2.2 |  |  |  |  |  |
| CS(=O)(=O)c1ccc2nc(NC(=O)NC(=O)c3cc(-n4cccc4)ccc3Cl)sc2c1 |  |  |  | 2.8 |  |  |  |  |  |
| CS(=O)(=O)c1ccc2nc(NC(=O)NC(=O)c3ccccc3Cl)sc2c1 |  |  |  | 2.5 | 6.92 |  | < 0.47 µM |  |  |
| CN1CCN(CCCS(=O)(=O)c2ccc3nc(NC(=O)NC(=O)c4cc(C5CC5)ccc4Cl)sc3c2)CC1 | 9.1 | 2 ×10⁻⁶ cm/s | 0.18 | 2.9 | 9.48 | 1400 nM |  | 1.2 |  |
| CN1CCN(CCCS(=O)(=O)c2ccc3nc(NC(=O)NC(=O)c4cc(-n5cccc5)ccc4Cl)sc3c2)CC1 | 38 | 0.37 ×10⁻⁶ cm/s |  | 2.6 | 9.82 | 580 nM |  |  |  |
| CN1CCC(S(=O)(=O)c2ccc3nc(NC(=O)NC(=O)c4cc(N5CCCC5)ccc4Cl)sc3c2)CC1 | 0.05 | 11 ×10⁻⁶ cm/s |  | 3.1 | 9.04 |  |  |  | 5800 nM |
| CN1CCC(S(=O)(=O)c2ccc3nc(NC(=O)NC(=O)c4ccccc4Cl)sc3c2)CC1 | 0.9 | 17 ×10⁻⁶ cm/s |  | 2.2 | 7.19 |  | 69 µM (≈ 34 µg/mL) |  |  |
| COCCNCCCS(=O)(=O)c1ccc2nc(NC(=O)NC(=O)c3ccccc3Cl)sc2c1 |  |  |  | 1.3 | 8.07 |  | 87 µM (≈ 44.5 µg/mL) |  |  |
| CS(=O)(=O)c1ccc2nc(NC(=O)NC(=O)c3ccccc3Cl)oc2c1 |  |  |  | 1.1 | < 5.00 |  | 72 µM (≈ 28.4 µg/mL) |  |  |
| O=C(NC(=O)c1ccccc1Cl)Nc1nc2ccc(S(=O)(=O)CCN3CCCC3)cc2s1 |  |  |  | 2.7 |  |  | 64 µM (≈ 31.6 µg/mL) |  |  |
| CS(=O)(=O)c1ccc2sc(NC(=O)NC(=O)c3ccccc3Cl)nc2c1 |  |  |  | 2.8 | 5.33 |  | 3 µM (≈ 1.23 µg/mL) |  |  |
| CN1CCN(CCCS(=O)(=O)c2ccc3nc(NC(=O)NC(=O)c4cc(N5CCCC5)ccc4Cl)sc3c2)CC1 | 0.55 | 4.5 ×10⁻⁶ cm/s | < 0.03 | 3.1 | 9.54 | 640 nM |  |  |  |
| CN1CCN(CCS(=O)(=O)c2ccc3nc(NC(=O)NC(=O)c4ccccc4Cl)sc3c2)CC1 |  |  |  | 1.5 |  |  | 240 µM (≈ 125 µg/mL) |  |  |
| CN1CCN(CCCS(=O)(=O)c2ccc3nc(NC(=O)NC(=O)c4cc5c(ccn5C)cc4Cl)sc3c2)CC1 | 0.71 | 3.9 ×10⁻⁶ cm/s | 0.049 | 2.8 | 9.24 | 300 nM |  | 0.04 |  |

| SMILES | efflux ratio at 10 µM (MDR1 [1]) | Papp A→B at 10 µM (MDR1 [2]) | Kp at 1 h [3] | logD [4] | pIC50 [5] | Cmax [6] | solubility thermodynamic [7] | Kp uu at 1 h [8] | Cmax [9] |
| --- | --- | --- | --- | --- | --- | --- | --- | --- | --- |
| CCN(CC)CCCS(=O)(=O)c1ccc2nc(NC(=O)NC(=O)c3ccccc3Cl)sc2c1 | 2.7 | 5.4 ×10⁻⁶ cm/s |  | 1.7 | 7.89 |  | 280 µM (≈ 143 µg/mL) |  |  |
| CN1CCN(CCCS(=O)(=O)c2ccc3nc(NC(=O)NC(=O)c4cc(-c5ccccn5)ccc4Cl)sc3c2)CC1 | 19 | 0.52 ×10⁻⁶ cm/s |  | 2.5 | 9.16 | 1000 nM |  |  |  |
| CN1CCC(S(=O)(=O)c2ccc3nc(NC(=O)NC(=O)c4cc(-n5cccn5)ccc4Cl)sc3c2)CC1 | 2.5 | 3.9 ×10⁻⁶ cm/s |  | 2.5 | 7.82 |  |  |  | 1500 nM |
| CCN(CC)CCCS(=O)(=O)c1ccc2nc(NC(=O)NC(=O)c3cc(-n4cccc4)ccc3Cl)sc2c1 | 42 | 0.1 ×10⁻⁶ cm/s |  | 2.9 | 9.37 | 3600 nM |  |  |  |
| CN1CCN(CCCS(=O)(=O)c2ccc3nc(NC(=O)NC(=O)c4cc(-n5cccn5)ccc4Cl)sc3c2)CC1 | 7.6 | 2.9 ×10⁻⁶ cm/s | < 0.03 | 2 | 9.17 | 1200 nM |  |  |  |
| CCOc1ccc(Cl)c(C(=O)NC(=O)Nc2nc3ccc(S(=O)(=O)CCCN4CCN(C)CC4)cc3s2)c1 | 5 | 2.8 ×10⁻⁶ cm/s | 0.052 | 2.4 | 9.51 | 4200 nM |  | 0.52 |  |
| Cc1ccn(-c2ccc(C(=O)NC(=O)Nc3nc4ccc(S(=O)(=O)CCCN5CCN(C)CC5)cc4s3)c(Cl)c2)n1 | 0.86 | 3.5 ×10⁻⁶ cm/s |  | 2.6 | 9.32 | 220 nM |  |  |  |
| CN1CCN(CCCS(=O)(=O)c2ccc3nc(NC(=O)NC(=O)c4cccc(-n5cccn5)c4Cl)sc3c2)CC1 | 25 | 0.91 ×10⁻⁶ cm/s |  | 1.6 |  | 12 nM |  |  |  |
| CCN(CC)CCCS(=O)(=O)c1ccc2nc(NC(=O)NC(=O)c3cc(N4CCOCC4)ccc3Cl)sc2c1 | 5.5 | 3.3 ×10⁻⁶ cm/s | < 0.01 | 1.8 | 8.54 | 9400 nM |  |  |  |
| CN1CCN(CCCS(=O)(=O)c2ccc3nc(NC(=O)NC(=O)c4cc(N5CCCC5)c(C#N)cc4Cl)sc3c2)CC1 |  |  |  | 2.8 | 9.62 |  |  |  |  |
| CN1CCN(CCCS(=O)(=O)c2ccc3nc(NC(=O)NC(=O)c4cc(-n5cccn5)c(Cl)cc4Cl)sc3c2)CC1 | 55 | 0.4 ×10⁻⁶ cm/s |  | 2.3 |  | 30 nM |  |  |  |
| COc1ccc2nc(NC(=O)NC(=O)c3c(Cl)cccc3Cl)sc2c1 |  |  |  | > 3.9 | 6.68 |  | < 0.71 µM |  |  |
| CC(C)NCCS(=O)(=O)c1ccc2nc(NC(=O)NC(=O)c3ccccc3Cl)sc2c1 |  |  |  | 2.3 |  |  | 71 µM (≈ 34.2 µg/mL) |  |  |
| CN1CCCN(CCCS(=O)(=O)c2ccc3nc(NC(=O)NC(=O)c4ccccc4Cl)sc3c2)CC1 | 41 | 0.7 ×10⁻⁶ cm/s |  | 1 | 8.38 |  | 340 µM (≈ 187 µg/mL) |  |  |
| COc1ccc2nc(NC(=O)NC(=O)c3ccccc3Cl)sc2c1 |  |  |  | > 4 | 7.12 |  | 0.78 µM (≈ 0.282 µg/mL) |  |  |
| CCN(CC)CCCS(=O)(=O)c1ccc2nc(NC(=O)NC(=O)c3cc(-n4cccn4)ccc3Cl)sc2c1 | 12 | 0.71 ×10⁻⁶ cm/s |  | 2.1 | 8.41 | 1600 nM |  |  |  |
| CN(C)CCCS(=O)(=O)c1ccc2nc(NC(=O)NC(=O)c3ccccc3Cl)sc2c1 | 1.4 | 13 ×10⁻⁶ cm/s |  | 1.7 |  |  | 240 µM (≈ 115 µg/mL) |  |  |
